Values belong to the compound of their own block, whether it stands above or below them. Calls of active or inactive are those of the source. The rule behind the calls is not given here.
What was measured:
Format in all cases: functional
[1] = Antioxidant activity against bovine serum albumin oxidation after 60 mins
In short: (§1)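 BSA (10 mg/mL) oxidised with H2O2 (1.0 mM) and FeSO4 (0.5 mM) in the presence of sample; shaken 10 min, then TCA (10.0%) precipitation at 4 °C. Pellet derivatised with DNPH (10 mM) in 2 N HCl for 1 h at room temperature, reprecipitated with cold TCA, washed, and dissolved in 6 M guanidine-HCl (pH 6.5). Protein carbonyl formation was measured.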

[2] = Antioxidant activity against lipid peroxidation assessed as TBARS production using rape seed oil after 60 mins
In short: (§2)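 Rape seed oil emulsified with Tween-40 in Tris-HCl (0.2 M, pH 7.4). Test compound added at final 37.5, 75.0, 125.0 or 250.0 µM, then tubes held in a boiling water bath for 30 min. Absorbance read at 532 nm. Lipid peroxidation inhibition is given as percent versus a blank without compound. Triplicate.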

[3] = system: Radical scavenging activity; assay: Antioxidant activity assessed as DPPH radical scavenging activity
In short: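 DPPH absorbance at 515 nm read at 30 min against a blank. Compounds tested at 37.5, 75, 125 and 250 µM in triplicate, with Trolox as standard. IC50 is the concentration giving 50% inhibition of absorbance, taken from the plotted curves.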

[4] = Antioxidant activity against pentose 2-deoxyribose oxidation at 250 uM after 60 mins by TBA method
In short: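 Deoxyribose assay in KH2PO4/KOH (10.0 mM, pH 7.4) with H2O2, EDTA, FeCl3 and ascorbic acid (each 100.0 µM) plus 2-deoxyribose (2.8 mM). Compound at final 37.5–250.0 µM, incubated at 37 °C for 1 h. TBA/TCA added, heated at 90 °C for 30 min, read at 532 nm. Result is percent antioxidant capacity versus blank. Triplicate.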

[5] = Antioxidant activity against lipid peroxidation assessed as TBARS production using rape seed oil at 250 uM after 60 mins; in short: as §2
[6] = Antioxidant activity against bovine serum albumin oxidation at 37.5 uM after 60 mins; in short: as §1

Compound: C[C@]12CC[C@H]3C[C@@]3(C)C1=C(O)C(=O)c1c2c(O)c2oc(CO)cc2c1O
Activity [1]: Dose-dependent effect
Activity [2]: Dose-dependent effect
IC50 [3]: 101 µM
inhibition [4]: inactive

Compound: Cc1cc2c(O)c3c(c(O)c2o1)[C@@]1(C)CC[C@H]2C[C@@]2(C)[C@@H]1CC3=O
Activity [1]: Dose-dependent effect
Activity [2]: Dose-dependent effect
IC50 [3]: 130 µM
inhibition [4]: 50%

Compound: Cc1cc2c(O)c3c(c(O)c2o1)[C@@]1(C)CC[C@H]2C[C@@]2(C)C1=C(O)C3=O
Activity [1]: Dose-dependent effect
inhibition [5]: 76.9%
Activity [2]: Dose-dependent effect
IC50 [3]: 55 µM
inhibition [4]: inactive
inhibition [6]: 31%

Compound: C[C@H]1Cc2c(O)c3c(c(O)c2O1)[C@@]1(C)CC[C@H]2C[C@@]2(C)C1=C(O)C3=O [TEUVINCENONE C]
Activity [1]: Dose-dependent effect
Activity [2]: Dose-dependent effect
IC50 [3]: 97 µM
inhibition [4]: 50%

Compound: Cc1cc2c(O)c3c(c(O)c2o1)[C@@]1(C)CCCC(C)(C)C1=C(O)C3=O
Activity [1]: Dose-dependent effect
Activity [2]: Dose-dependent effect
IC50 [3]: 76 µM
inhibition [4]: inactive

Compound: CC1(C)CCC[C@@]2(C)C1=C(O)C(=O)c1c(O)c3c(c(O)c12)O[C@@H](CO)C3 [VILLOSIN C]
Activity [1]: Dose-dependent effect
Activity [2]: Dose-dependent effect
IC50 [3]: 86 µM
inhibition [4]: 50%

Compound: C[C@H]1Cc2c(O)c3c(c(O)c2O1)[C@@]1(C)CCCC(C)(C)C1=C(O)C3=O [TEUVINCENONE B]
Activity [1]: Dose-dependent effect
Activity [2]: Dose-dependent effect
IC50 [3]: 55 µM
inhibition [4]: 50%

Compound: CC1(C)CCC[C@@]2(C)C1=C(O)C(=O)c1c2c(O)c2oc(CO)cc2c1O
Activity [1]: Dose-dependent effect
Activity [2]: Dose-dependent effect
IC50 [3]: 120 µM
inhibition [4]: 50%

Compound: Cc1cc2c(O)c3c(c(O)c2o1)[C@@]1(C)CCC(=O)C(C)(C)C1=C(O)C3=O
Activity [1]: Dose-dependent effect
Activity [2]: Dose-dependent effect
IC50 [3]: 64 µM
inhibition [4]: 50%

IC50 [3]: 24 µM
Compound: Cc1c(C)c2c(c(C)c1O)CCC(C)(C(=O)O)O2 (stereo not given) [TROLOX]

Compound: C[C@@H]1Oc2c(O)c3c(c(O)c2[C@H]1O)C(=O)C(O)=C1[C@]3(C)CC[C@H]2C[C@@]12C
Activity [1]: Dose-dependent effect
Activity [2]: Dose-dependent effect
IC50 [3]: 84 µM
inhibition [4]: 50%

Compound: C[C@H]1Cc2c(O)c3c(c(O)c2O1)[C@@]1(C)CC[C@H]2C[C@@]2(C)[C@@H]1CC3=O [TEUVINCENONE D]
Activity [1]: Dose-dependent effect
Activity [2]: Dose-dependent effect
IC50 [3]: 111 µM
inhibition [4]: 50%

Compound: C[C@@H]1Oc2c(O)c3c(c(O)c2[C@H]1O)C(=O)C(O)=C1C(C)(C)CCC[C@@]13C
Activity [1]: Dose-dependent effect
Activity [2]: Dose-dependent effect
IC50 [3]: 71 µM
inhibition [4]: 50%

Compound: C[C@H]1Cc2c(O)c3c(c(O)c2O1)[C@@]1(C)CCC(=O)C(C)(C)C1=C(O)C3=O [TEUVINCENONE A]
Activity [1]: Dose-dependent effect
Activity [2]: Dose-dependent effect
IC50 [3]: 63 µM
inhibition [4]: 50%
